MC4R antagonist – blocks human MC4R cAMP signaling | inhibition, % at 6.5 µM | AID 540295 | actives 0.48% (n = 360,000) | P32245 | MC4R-expressing cells, MTII-stimulated cAMP, LANCE TR-FRET;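 active means inhibition above its plate's cutoff, the mean of tested wells on that plate plus 3 SD, cut at about 29% in these data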;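 further: 0% = Melanotan II alone and 100% = Melanotan II plus saturating MCL0020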
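material = U2OS cells stably expressing human melanocortin 4 receptor (MC4R) | also added = Melanotan II challenge | dosing = single nominal compound dose of 6.5 µM | detection = TR-FRET with Eu-cAMP and labeled anti-cAMP, 671 nm | replication = singlicate | timing = compound 30 min, challenge 1 h, detection 1 h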
MPTP block – blocks calcium-induced mitochondrial swelling | inhibition, % at 10 µM | isolated mouse mitochondria, Ca2+ swelling absorbance, 30 min | AID 602449 | actives 1.4% (n = 360,000);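 active means inhibition of 50% or more, scaled per plate between neutral and stimulator controls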;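 further: 0% = DMSO wells given calcium and 100% = 1 mM EGTA wells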
ATG4B inhibitor – ATG4B (human) cysteine protease inhibition; Q9Y4P1; ATG4B cleavage of LC3-PLA2, NBD-HPC fluorescence, 1 h; inhibition, % at 8.33 µM; actives 0.51% (n = 340,000); AID 504462; in the data active means inhibition above about 40%
Target sequence (Q9Y4P1 whole entry, looked up): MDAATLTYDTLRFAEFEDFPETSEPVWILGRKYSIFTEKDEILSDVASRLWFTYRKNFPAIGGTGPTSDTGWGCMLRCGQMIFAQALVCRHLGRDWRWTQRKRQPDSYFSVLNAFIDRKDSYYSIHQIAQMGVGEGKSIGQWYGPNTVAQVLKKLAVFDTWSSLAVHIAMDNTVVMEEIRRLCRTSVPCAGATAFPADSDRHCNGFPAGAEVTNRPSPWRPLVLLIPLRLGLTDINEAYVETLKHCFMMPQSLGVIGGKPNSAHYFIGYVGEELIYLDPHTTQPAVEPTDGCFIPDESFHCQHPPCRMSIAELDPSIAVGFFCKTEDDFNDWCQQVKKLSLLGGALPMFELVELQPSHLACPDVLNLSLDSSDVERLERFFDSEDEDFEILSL
MC4R ag barr – activates human MC4R beta-arrestin recruitment; P32245; U2OS MC4R beta-arrestin complementation, luminescence; percent of melanotan II response, DMSO zero; activation, % at 8.9 µM; actives 0.98% (n = 360,000);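 active means activation above a per-plate cutoff, the mean activation of sample wells on that plate plus 3 SD, cut at about 8% in these data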
SMARCA2 activ – SMARCA2 function activation, primary screen; MG213 cells, MMTV-luciferase reporter, dexamethasone, overnight; activation, % at 9.1 µM; actives 1% (n = 370,000); AID 652017; in the data active means activation above about 7.8%;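 further: 0% = vehicle wells and 100% = reference activator wells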
MPTP counter – Rhodamine 123 counter-screen of mitochondrial pore hits. inhibition, % at 10 µM. actives 78% (n = 5,000). shares compounds with MPTP block. AID 624504. isolated mitochondria, membrane potential, Rhodamine 123 fluorescence; in the data active means inhibition above about 22%;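 further: 0% = DMSO vehicle and 100% = positive control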
MPTP abs DR – dose response confirmation of mitochondrial permeability transition pore inhibitors; IC50, µM; actives 58% (n = 780); AID 651561; isolated mitochondria swelling, absorbance; shares compounds with MPTP block; in the data active means IC50 below about 20 µM
MPTP cs DR – active in counter-screen for permeability transition pore inhibitors. AID 651564. isolated mitochondria counterscreen, fluorescence read-out. shares compounds with MPTP block. IC50, µM. actives 49% (n = 780); in the data active means IC50 below about 80 µM
* marks the source's active call; other numbers are inactive results; · = no result given. A selection: hits, their analogues and other compounds. The true share with any hit is near 4.1%.

SMILES	MC4R antagonist	MPTP block	ATG4B inhibitor	MC4R ag barr	SMARCA2 activ	MPTP counter	others
CCCCCCCCn1ccc(=N)cc1	-3.2	-0.7	-3.1	0.7	-8.3	·
Cc1cc(=O)n(C)c(=O)n1CCCCCCOc1cccc([N+](=O)[O-])c1	16.6	57.1*	-2.7	1.1	-0.6	20.5*
COC(=O)c1cccc(NC(=O)CSc2nnc(COc3ccc(C#N)cc3)n2-c2ccccc2)c1	1.2	2.4	-13.0	-0.6	-3.0	·
O=C(O)COCC(=O)NCc1nc(-c2ccc(C(F)(F)F)cc2)no1	-1.4	1.2	-0.8	0.7	-3.2	·
COC(=O)[C@]12C[C@H](CC(=O)NCCCCc3ccccc3)C(=O)N(Cc3ccco3)C1=C[C@H](C1CCCC1)O[C@@H]2C	·	·	·	·	-3.5	·
Cc1cccc(Cn2nc(C(C)(C)C)cc2C(=O)Nc2ccc(F)cc2)c1	4.6	82.8*	0.5	8.5*	-4.4	87.0*
O=C(CSc1nc2nc(-c3cccs3)cc(C(F)(F)F)c2c(=O)[nH]1)Nc1c(F)c(F)c(F)c(F)c1F	0.7	55.0*	23.6	-1.6	-2.2	70.0*
Cc1ccc(S(=O)(=O)N(C)[C@H]2C[C@H]3c4[nH]c5c(-c6ccccc6)cccc5c4CCN3C(=O)[C@H]2[C@H](C)O)cc1	·	·	·	·	-1.3	·
O=S(=O)(Nc1ccc(-c2csc(-c3ccccc3)n2)cc1)c1ccc(F)cc1	5.2	6.8	-11.6	3.9	1.3	·
COC(=O)[C@]12C[C@H](CC(=O)N3CCCC3)C(=O)N(Cc3ccco3)C1=C[C@H](C1CCCC1)O[C@@H]2C	·	·	·	·	0.1	·
O=C(NCCc1ccccc1)c1ccc2c(=O)[nH]c3c(C(=O)NCC4CCCO4)sc(=S)n3c2c1 (centres undefined)	22.4	-0.2	17.6	-1.9	1.5	·
O=C(Cc1cccc2ccccc12)Nc1ccc(OC(F)F)c(Cl)c1	4.7	85.1*	5.6	4.0	-2.8	90.1*
CCN(C(=O)CCc1cn(CC)c2ccccc12)c1ccc(Oc2cccnc2)cc1	·	·	·	·	-0.6	·
CCOC(=O)CC1(C)Sc2ccccc2N1S(=O)(=O)c1ccc(C)cc1 (centres undefined)	·	-1.4	·	·	1.3	·
CCOc1ccc(-n2c(C)cc(/C=C3/C(=N)N4C(=NC3=O)SN=C4S(C)(=O)=O)c2C)cc1	7.2	76.0*	22.5	0.6	1.0	28.2*
CC(C)CCNC(=S)Nc1ccc(Br)cc1	3.4	100.3*	11.5	0.6	-0.1	88.2*
Cc1ccc(-n2nc3cc(C)c(NC(=S)NC(=O)/C=C/c4ccco4)cc3n2)cc1	11.1	0.9	6.7	2.3	-1.0	·
Cc1cc(/C=C2/SC(=S)N(c3cccc(Cl)c3)C2=O)c(C)n1-c1cccnc1	5.1	62.9*	-7.2	-3.4	-5.7	77.9*
FC(F)Oc1ccccc1NC(=S)Nc1cccnc1	23.8	2.2	0.6	-1.4	0.2	·
O=C(C(=O)N1CCC(CNC(=O)c2sc3ccccc3c2Cl)CC1)c1cccs1	·	·	·	·	-7.8	·
O=S(=O)(N/N=C1/CC(c2ccccc2)Oc2ccccc21)c1ccc(Br)cc1 (centres undefined)	3.0	76.5*	19.6	-0.4	0.8	84.9*
CC(=O)Nc1ccc(NC(=O)c2ccc(CN3CCc4ccccc4C3)cc2)cc1	1.2	1.8	-1.3	0.5	-1.9	·
Cc1cc(F)ccc1-c1cc(C(=O)NCc2cccc(C(F)(F)F)c2)[nH]n1	3.6	9.4	·	3.6	-1.0	·
Cc1ccc([C@@H]2CC(=O)[C@@H]3CN(S(=O)(=O)c4ccccc4C)[C@H](c4ccc(Cl)cc4)C[C@@H]3N2S(=O)(=O)c2ccc(C)cc2)cc1	-4.9	58.1*	·	-0.4	-1.8	77.1*
Cc1ccc(S(=O)(=O)N/N=C2/CC(c3ccccc3)Oc3ccccc32)cc1[N+](=O)[O-] (centres undefined)	1.7	78.3*	20.8	-0.1	-2.5	76.0*
SMILES	MC4R antagonist	MPTP block	ATG4B inhibitor	MC4R ag barr	SMARCA2 activ	MPTP counter	others
COc1ccc(N/N=C/c2c(C(=O)O)ccc3ccccc23)cc1	7.8	82.3*	-16.2	-1.2	-2.7	51.7*
COc1ccc2ccccc2c1/C=N/Nc1ccc(Cl)c(C(=O)O)c1	-8.6	1.7	8.3	-0.8	1.1	·
COc1cc(C2SCCS2)cc(Br)c1Oc1ncccc1[N+](=O)[O-]	1.9	58.3*	5.2	-3.0	-2.9	32.6*
CCOc1c(OC(C)=O)ccc(/C=C2\N=C(SCC)SC2=O)c1[N+](=O)[O-]	8.8	89.0*	22.0	-2.9	1.2	71.6*
COCc1[nH]nc2c1C(c1ccc(F)cc1)NC2=O (centres undefined)	·	·	·	·	-3.8	·
CCc1ccc(-c2cc(C(=O)N3N=C(C(F)F)CC3(O)C(F)F)c3ccccc3n2)cc1 (centres undefined)	6.3	84.2*	2.3	1.1	1.6	83.4*
O=C(NC(NNc1ccc([N+](=O)[O-])cc1)(C(F)(F)F)C(F)(F)F)c1ccc(F)cc1	9.4	100.3*	9.0	-1.2	-3.0	88.2*
CCSc1nnc(NC(=O)C(CC)(C(F)(F)F)C(F)(F)F)s1	12.2	54.2*	1.0	-0.8	-1.9	106.4*
Fc1ccc2nc(Nc3nc4c(F)cccc4s3)sc2c1	2.1	95.9*	20.6	-0.4	2.0	46.4*
CC(C)(C)S(=O)N1C[C@@H]2CC(=O)C=C2[C@H]1CCO (some centres undefined)	·	·	·	·	1.4	·
COc1ccc(Br)cc1CSC(=N)N	-1.9	1.8	-5.2	-2.3	-0.9	·
CCOC(=O)c1sc(NC(=O)CSc2nc(C)cc(C)n2)c(C#N)c1C	5.1	58.0*	-2.3	0.3	-5.0	39.7*
Brc1ccc2nc(-c3c[nH]c4ccccc34)cn2c1	2.9	-1.0	-8.2	-2.6	6.4	·
O=[N+]([O-])c1ccc2nc(/C=C/c3ccc(Cl)cc3)[nH]c2c1	5.7	90.0*	-20.7	-0.2	-0.1	80.1*
COc1ccc(CNS(=O)(=O)CC2NCCc3ccccc32)cc1 (centres undefined)	·	·	·	·	3.1	·
O=C(Nc1ccncc1)c1cccc(S(=O)(=O)N2CCc3ccccc32)c1	0.3	95.9*	-9.7	-0.6	-4.6	94.0*
N#C/C(=N\Nc1ccc(Cl)cc1)C(=O)c1ccsc1	9.7	72.0*	16.3	-3.6	-8.1	90.3*
C=CCN1C(=O)c2n[nH]c(COC)c2C1c1ccc(F)cc1 (centres undefined)	·	·	·	·	-4.1	·
CC(C)C(N)c1csc(NC(=O)Nc2cccc(C(F)(F)F)c2)n1 (centres undefined)	-0.3	4.6	·	-1.0	-1.9	·
c1ccc(Oc2nc(-c3ccccn3)nc3ccccc23)cc1	3.6	0.8	20.3	-0.3	4.1	·
Oc1ccc(Cl)cc1/C=C/c1ccc2cccc(O)c2n1	7.1	14.5	13.1	-3.6	0.6	·

Source: PubChem BioAssay
